Source: ChEMBL document CHEMBL1938351, “The discovery of potent antagonists of NPBWR1 (GPR7)” (Bioorg Med Chem Lett, 2012)
pIC50: −log10 of the molar value. Active and inactive are the calls of the source. The calls are words filed in the database; no cut-off is given here.

Legend:
[1] = target: T1, Neuropeptides B/W receptor type 1 (Mus musculus, UniProt P49681); experiment: Antagonist activity at mouse NPBWR1 expressed in CHO-K1 cells assessed as inhibition of hNPW23 and forskolin-stimulated cAMP production after 1 hr by TR-FRET assay; type: functional, cell-based
T1 sequence (P49681 whole entry): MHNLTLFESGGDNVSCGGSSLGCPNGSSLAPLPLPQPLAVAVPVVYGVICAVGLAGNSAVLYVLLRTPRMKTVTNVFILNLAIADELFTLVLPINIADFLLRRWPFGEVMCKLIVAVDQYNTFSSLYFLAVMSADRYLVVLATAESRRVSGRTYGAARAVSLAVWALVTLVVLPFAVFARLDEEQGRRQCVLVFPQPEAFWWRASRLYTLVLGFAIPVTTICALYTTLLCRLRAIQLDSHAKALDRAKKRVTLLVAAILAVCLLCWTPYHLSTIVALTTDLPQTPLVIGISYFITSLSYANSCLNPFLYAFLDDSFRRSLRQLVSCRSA

[2] = target: T1, Neuropeptides B/W receptor type 1; experiment: Displacement of [125]-hNPW23 from mouse NPBWR1 expressed in CHO-K1 cells membrane by scintillation proximity assay; type: cell membranes
[3] = target: T2, Neuropeptides B/W receptor type 1 (Homo sapiens, UniProt P48145); experiment: Displacement of [125]-hNPW23 from human NPBWR1 expressed in CHO-K1 cells membrane by scintillation proximity assay; type: cell membranes
T2 sequence (P48145 whole entry): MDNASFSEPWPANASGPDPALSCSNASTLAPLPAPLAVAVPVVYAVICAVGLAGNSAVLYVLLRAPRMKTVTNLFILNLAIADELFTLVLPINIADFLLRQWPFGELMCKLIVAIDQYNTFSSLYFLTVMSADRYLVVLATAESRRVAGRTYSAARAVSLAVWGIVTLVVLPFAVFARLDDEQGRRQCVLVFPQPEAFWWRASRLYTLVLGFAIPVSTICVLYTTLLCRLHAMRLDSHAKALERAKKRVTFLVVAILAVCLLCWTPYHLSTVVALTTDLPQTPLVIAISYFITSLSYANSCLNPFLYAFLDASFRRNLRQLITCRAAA

[4] = target: T2, Neuropeptides B/W receptor type 1; experiment: Antagonist activity at human NPBWR1 expressed in CHO-K1 cells assessed as inhibition of hNPW23 and forskolin-stimulated cAMP production after 1 hr by TR-FRET assay; type: functional, cell-based
LLC-PK1 = experiment: P-glycoprotein-mediated efflux in pig LLC-PK1 cells expressing MDR1; type: cell-based; settings: Sus scrofa
[5] = Metabolic stability in mouse liver microsomes assessed as compound remaining after 30 mins; type: ADME, Microsome; settings: read-out: Stability
Outline: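 Compounds were incubated with mouse liver microsomes. The read-out was the percentage of parent compound remaining at 30 min.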

SMILES	pIC50 [1]	pIC50 [2]	pIC50 [3]	pIC50 [4]	remaining at 0.5 h [5] [%]	Activity (LLC-PK1)
COc1ccc([C@@H](C)N[C@@H]2CC[C@H](C(=O)N3CCN(c4ncccc4Cl)CC3)[C@@H](c3ccsc3)C2)cc1	< 4.49					
COc1ccc(C2(N[C@@H]3CC[C@H](C(=O)N4CCN(c5nnc(Br)s5)CC4)[C@@H](c4ccsc4)C3)CCC2)cc1					< 10	Active
COc1ccc(CN[C@@H]2CC[C@H](C(=O)N3CCN(c4ccc(Cl)cn4)CC3)[C@@H](c3ccsc3)C2)cc1	5.44	5.82				
COc1ccc(C(C)(C)N[C@@H]2CC[C@H](C(=O)N3CCN(c4nc5ccccc5o4)CC3)[C@@H](c3ccsc3)C2)cc1					< 10	Active
COc1ccc([C@@H](C)N[C@@H]2CC[C@H](C(=O)N3CCN(c4ccc(OC)cn4)CC3)[C@@H](c3ccsc3)C2)cc1	5.14					
COc1ccc(C(C)(C)N[C@@H]2CC[C@H](C(=O)N3CCN(c4nc5ccccc5[nH]4)CC3)[C@@H](c3ccsc3)C2)cc1					< 10	Active
COc1ccc(C2(N[C@@H]3CC[C@H](C(=O)N4CCN(c5nc6ccccc6o5)CC4)[C@@H](c4ccsc4)C3)CCC2)cc1					< 10	Active
COc1ccc([C@@H](C)N[C@@H]2CC[C@H](C(=O)N3CCN(c4ccc(C#N)cn4)CC3)[C@@H](c3ccsc3)C2)cc1	5.15	5.94				
COc1ccc([C@@H](C)N[C@@H]2CC[C@H](C(=O)N3CCN(c4cc(Cl)ccn4)CC3)[C@@H](c3ccsc3)C2)cc1	5.67					
COc1ccc([C@@H](C)N[C@@H]2CC[C@H](C(=O)N3CCN(c4cccc(Cl)n4)CC3)[C@@H](c3ccsc3)C2)cc1	5.13					
COc1ccc([C@@H](C)N[C@@H]2CC[C@H](C(=O)N3CCN(c4ccc(Cl)cc4)CC3)[C@@H](c3ccsc3)C2)cc1	5.41	5.43				
COc1ccc(C2(N[C@@H]3CC[C@H](C(=O)N4CCN(c5nnc(C(F)(F)F)s5)CC4)[C@@H](c4ccsc4)C3)CCC2)cc1					< 10	Active
O=C([C@H]1CC[C@@H](NC2(c3ccccc3Br)CCC2)C[C@@H]1c1ccsc1)N1CCN(c2ccc(Cl)cn2)CC1	5.66	5.66				
C[C@@H](N[C@@H]1CC[C@H](C(=O)N2CCN(c3ccc(Cl)cn3)CC2)[C@@H](c2ccsc2)C1)c1ccc(Br)cc1	5.58	6.87				
CC(C)(N[C@@H]1CC[C@H](C(=O)N2CCN(c3ccc(Cl)cn3)CC2)[C@@H](c2ccsc2)C1)c1ccc(Cl)cc1	5.77	7.57				
COc1ccc(C2(N[C@@H]3CC[C@H](C(=O)N4CCN(c5nc6cc(C)ccc6o5)CC4)[C@@H](c4ccsc4)C3)CCC2)cc1					< 10	Active

The next lines start with results.

pIC50 [1]	pIC50 [2]	pIC50 [3]	pIC50 [4]	remaining at 0.5 h [5] [%]	SMILES	Activity (LLC-PK1)
5.96	7.00				CC(C)(N[C@@H]1CC[C@H](C(=O)N2CCN(c3ccc(Cl)cn3)CC2)[C@@H](c2ccsc2)C1)c1ccc([N+](=O)[O-])cc1	
6.44	7.60	6.49	5.72	0	COc1ccc([C@@H](C)N[C@@H]2CC[C@H](C(=O)N3CCN(c4ccc(Cl)cn4)CC3)[C@@H](c3ccsc3)C2)cc1	Active
8.74	9.48			< 10	COc1ccc(C2(N[C@@H]3CC[C@H](C(=O)N4CCN(c5nc6ccccc6s5)CC4)[C@@H](c4ccsc4)C3)CCC2)cc1	Active
6.48					COc1ccc([C@@H](C)N[C@@H]2CC[C@H](C(=O)N3CCN(c4ccccn4)CC3)[C@@H](c3ccsc3)C2)cc1	
8.89	9.74			< 10	COc1ccc(C2(N[C@@H]3CC[C@H](C(=O)N4CCN(c5nc6ccc(F)cc6o5)CC4)[C@@H](c4ccsc4)C3)CCC2)cc1	Active
9.18	9.38			< 10	COc1ccc(C2(N[C@@H]3CC[C@H](C(=O)N4CCN(c5nc6cc(F)ccc6[nH]5)CC4)[C@@H](c4ccsc4)C3)CCC2)cc1	Active
7.74	8.55				COc1ccc([C@@H](C)N[C@@H]2CC[C@H](C(=O)N3CCN(c4nc5ccccc5o4)CC3)[C@@H](c3ccsc3)C2)cc1	
6.68	6.71				COc1ccc([C@@H](C)N[C@@H]2CC[C@H](C(=O)N3CCN(c4nccs4)CC3)[C@@H](c3ccsc3)C2)cc1	
6.01	6.66				C[C@@H](N[C@@H]1CC[C@H](C(=O)N2CCN(c3ccc(Cl)cn3)CC2)[C@@H](c2ccsc2)C1)c1ccccc1	
6.22	7.09				O=C([C@H]1CC[C@@H](NC2(c3ccc(Br)cc3)CCC2)C[C@@H]1c1ccsc1)N1CCN(c2ccc(Cl)cn2)CC1	
6.40	7.13				COc1ccc([C@@H](C)N[C@@H]2CC[C@H](C(=O)N3CCN(c4ccc(C)cn4)CC3)[C@@H](c3ccsc3)C2)cc1	
6.94	7.38				COc1ccc([C@@H](C)N[C@@H]2CC[C@H](C(=O)N3CCN(c4nnc(C(F)(F)F)s4)CC3)[C@@H](c3ccsc3)C2)cc1	
6.68	7.80				Cc1ccc(C(C)(C)N[C@@H]2CC[C@H](C(=O)N3CCN(c4ccc(Cl)cn4)CC3)[C@@H](c3ccsc3)C2)cc1	
6.70					COc1ccc([C@@H](C)N[C@@H]2CC[C@H](C(=O)N3CCN(c4ccc(C(F)(F)F)cn4)CC3)[C@@H](c3ccsc3)C2)cc1	
8.52	8.96	8.23	7.96	< 10	COc1ccc(C2(N[C@@H]3CC[C@H](C(=O)N4CCN(c5nc6ccccc6[nH]5)CC4)[C@@H](c4ccsc4)C3)CCC2)cc1	Active
7.70	8.08				COc1ccc([C@@H](C)N[C@@H]2CC[C@H](C(=O)N3CCN(c4nc5ccccc5[nH]4)CC3)[C@@H](c3ccsc3)C2)cc1	
7.37	7.96				COc1ccc(C(C)(C)N[C@@H]2CC[C@H](C(=O)N3CCN(c4ccc(Cl)cn4)CC3)[C@@H](c3ccsc3)C2)cc1	
7.62	8.35				COc1ccc([C@@H](C)N[C@@H]2CC[C@H](C(=O)N3CCN(c4nc5ccccc5s4)CC3)[C@@H](c3ccsc3)C2)cc1	
6.49	7.77				CC(C)(N[C@@H]1CC[C@H](C(=O)N2CCN(c3ccc(Cl)cn3)CC2)[C@@H](c2ccsc2)C1)c1ccc(F)cc1	
6.28	7.25				COc1ccc(C2(N[C@@H]3CC[C@H](C(=O)N4CCN(c5ccc(Cl)cn5)CC4)[C@@H](c4ccsc4)C3)CC2)cc1	
7.26	7.85				COc1ccc([C@@H](C)N[C@@H]2CC[C@H](C(=O)N3CCN(c4ncc(Br)s4)CC3)[C@@H](c3ccsc3)C2)cc1	
6.01	6.80				O=C([C@H]1CC[C@@H](NC2(c3cccc(Br)c3)CCC2)C[C@@H]1c1ccsc1)N1CCN(c2ccc(Cl)cn2)CC1	
7.70	8.51				COc1ccc(C2(N[C@@H]3CC[C@H](C(=O)N4CCN(c5ccc(Cl)cn5)CC4)[C@@H](c4ccsc4)C3)CCC2)cc1	
5.99	6.93				COc1cccc(C2(N[C@@H]3CC[C@H](C(=O)N4CCN(c5ccc(Cl)cn5)CC4)[C@@H](c4ccsc4)C3)CCC2)c1	
9.07	9.70			< 10	COc1ccc(C2(N[C@@H]3CC[C@H](C(=O)N4CCN(c5nc6cc(F)ccc6o5)CC4)[C@@H](c4ccsc4)C3)CCC2)cc1	Active
